The source made the active and inactive calls. No cut-off for these calls is given here.
Legend:
[1] = Inhibition of LDL endocytosis in NPC1 deficient chinese hamster cells assessed as ratio of DiI-labeled LDL level in treated to untreated control at 10 uM after 18 hrs by fluorimetry
[2] = Inhibition of LDL endocytosis in NPC1 deficient chinese hamster CT60 cells assessed as ratio of DiI-labeled LDL level in treated to untreated control at 10 uM after 35 mins by fluorimetry; format: functional, Cricetulus griseus
Method in brief: (§1)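 CT60 or 25RA cells incubated with compound together with DiI-labeled LDL, either 35 min (short) or 18 h (long). Uptake quantified as DiI fluorescence intensity per cell area and normalized to the mean of solvent (DMSO)-treated samples.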

[3] = species on record: Cricetulus griseus; assay: Increase in cholesterol efflux in wild type chinese hamster 25RA cells with SCAP gene gain of function mutation at 10 uM after 18 hrs by [3H]cholesterol incorporation assay; format: functional
Method in brief: (§2)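 Cells labeled 24 h with 1 µCi/ml [3H]-cholesterol, then incubated 18 h with 10 µM compound. Efflux went to serum acceptors. Efflux is supernatant radioactivity divided by supernatant plus cell-monolayer radioactivity, compared with solvent-treated control cells.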

[4] = species on record: Cricetulus griseus; assay: Increase in cholesterol efflux in chinese hamster TRVb1 cells expressing human transferrin receptor at 10 uM after 18 hrs by [3H]cholesterol incorporation assay; format: functional
Method in brief: as §2

[5] = Reduction in cholesterol level in lysosomal storage organelles of NPC1 deficient chinese hamster CT60 cells at 10 uM by LSO compartment ratio assay; format: functional, Cricetulus griseus; parameters: scale not given: the % may be the effect or the level left
[6] = biological target: T1, Sterol O-acyltransferase 1 (Cricetulus griseus) (UniProt Q60457); assay: Increase in ACAT-induced cholesterol esterification in NPC1 deficient chinese hamster CT60 cells assessed as ratio of [14C]oleic acid incorporation in treated to untreated control at 10 uM; format: cell-based
T1 sequence (whole entry): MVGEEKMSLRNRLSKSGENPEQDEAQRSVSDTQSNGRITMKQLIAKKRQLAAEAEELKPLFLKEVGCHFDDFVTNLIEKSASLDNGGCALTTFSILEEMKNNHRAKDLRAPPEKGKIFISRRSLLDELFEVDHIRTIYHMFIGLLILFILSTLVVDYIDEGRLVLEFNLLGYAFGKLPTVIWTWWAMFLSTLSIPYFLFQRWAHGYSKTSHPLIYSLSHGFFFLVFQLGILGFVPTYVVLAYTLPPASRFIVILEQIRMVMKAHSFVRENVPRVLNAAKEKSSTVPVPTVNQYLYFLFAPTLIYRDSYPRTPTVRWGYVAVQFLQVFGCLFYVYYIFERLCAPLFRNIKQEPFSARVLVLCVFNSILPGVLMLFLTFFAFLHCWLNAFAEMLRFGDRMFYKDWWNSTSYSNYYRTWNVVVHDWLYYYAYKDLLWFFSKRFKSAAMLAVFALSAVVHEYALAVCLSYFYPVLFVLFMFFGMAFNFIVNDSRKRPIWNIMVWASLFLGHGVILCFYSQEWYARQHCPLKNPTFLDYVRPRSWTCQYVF
Method in brief: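 CT60 cells treated 18 h at 10 µM. ACAT esterification measured as incorporation of [14C]-oleic acid into cholesteryl-[14C]-oleate, normalized to cellular protein. Expressed relative to solvent-treated controls.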

[7] = Reduction in cholesterol level in lysosomal storage organelles of NPC1 deficient chinese hamster CT43 cells at 10 uM by LSO compartment ratio assay; format: functional, Cricetulus griseus; parameters: scale not given: the % may be the effect or the level left
[8] = system: CT60; assay: Increase in cholesterol efflux in NPC1 deficient chinese hamster CT60 cells at 10 uM after 18 hrs by [3H]cholesterol incorporation assay; format: functional, cell-based; settings: Cricetulus griseus
Method in brief: as §2

[9] = Effect on cholesterol esters content in NPC1 deficient chinese hamster CT60 cells assessed as ratio of cholesteryl esters level in treated to untreated control at 10 uM by gas chromatography; format: functional, Cricetulus griseus
Method in brief: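 CT60 cells exposed to 10 µM for 18 h alongside solvent (DMSO) controls. Total cellular cholesteryl ester measured by GC and expressed per µg cell protein. Reported relative to solvent-treated cells.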

[10] = Inhibition of LDL endocytosis in wild type chinese hamster 25RA cells assessed as ratio of DiI-labeled LDL level in treated to untreated control at 10 uM after 35 mins by fluorimetry; format: functional, Cricetulus griseus
Method in brief: as §1

[11] = Inhibition of LDL endocytosis in NPC1 deficient chinese hamster CT60 cells assessed as ratio of DiI-labeled LDL level in treated to untreated control at 10 uM after 18 hrs by fluorimetry; format: functional, Cricetulus griseus
Method in brief: as §1

With O=C(O)c1ccc(N2C(=O)/C(=C\c3ccc(-c4ccc(Br)cc4)o3)C=C2c2ccccc2)cc1 the Ratio [1] was 0.67, the Ratio [2] was 0.93 and the Activity [3] was “Active”. For the same compound, the Activity [4] was “Active”, the Activity [5] was 30% and the Ratio [6] was 1.49. For the same compound, the Activity [7] was 80%, the Activity [8] was “Active” and the Ratio [9] was 1.05. The Ratio [10] was 1.16 and the Ratio [11] was 0.59.
